Data published in ChEMBL document CHEMBL4834420, “Projected Dose Optimization of Amino- and Hydroxypyrrolidine Purine PI3Kδ Immunomodulators” (J Med Chem, 2021).
Calls of active or inactive are those of the source. The calls are words filed in the database; no cut-off is given here.

Legend:
[1] = molecular target: PI3-kinase p110-delta/p85-alpha (Homo sapiens, UniProt O00329); experiment: Inhibition of N-terminal His6-tagged recombinant full length human p110delta/untagged recombinant full length human p85alpha expressed in baculovirus infected Sf21 insect cells using PIP2 as substrate preincubated for 15 mins followed by substrate addition and measured after 1 hr by HTRF assay
[2] = Lipophilicity, log D of the compound by HPLC analysis; type: physicochemical
[3] = Unbound volume of distribution in Wistar Han rat; type: ADME; settings: in vivo
[4] = Plasma clearance in Beagle dog at 0.25 mg/kg, iv or 0.5 mg/kg, po; type: ADME, organism-based, Canis lupus familiaris
[5] = Volume of distribution in Beagle dog; type: ADME, Canis lupus familiaris; settings: in vivo
[6] = Unbound volume of distribution in Beagle dog; type: ADME, Canis lupus familiaris; settings: in vivo
[7] = Half-life in Beagle dog; type: ADME, Canis lupus familiaris; settings: in vivo
Cytochrome P450 3A4 = Cytochrome P450 3A4 (Homo sapiens, UniProt P08684); experiment: Inhibition of CYP3A4 (unknown origin); type: ADME
Cytochrome P450 2C9 = Cytochrome P450 2C9 (Homo sapiens, UniProt P11712); experiment: Inhibition of CYP2C9 (unknown origin); type: ADME
[8] = Intrinsic clearance in rat hepatocytes; type: ADME, cell-based, Hepatocyte; settings: read-out: CLH
[9] = Volume of distribution in C57BL/6 mouse; type: ADME; settings: in vivo
[10] = Protein binding in C57BL/6 mouse plasma; type: ADME, cell-free; settings: read-out: PPB (converted)
[11] = molecular target: ATP-dependent translocase ABCB1 (Homo sapiens, UniProt P08183); experiment: Inhibition of PGP (unknown origin)
[12] = molecular target: T1, Phosphatidylinositol 4,5-bisphosphate 3-kinase catalytic subunit delta isoform (Mus musculus) (UniProt O35904); experiment: Inhibition of PI3Kdelta in Foxp3-GFP C57BL/6 mouse assessed as reduction in Treg population administered upto 7 days; settings: dose 30-100 mg/kg, time day <=7
T1 sequence (whole entry): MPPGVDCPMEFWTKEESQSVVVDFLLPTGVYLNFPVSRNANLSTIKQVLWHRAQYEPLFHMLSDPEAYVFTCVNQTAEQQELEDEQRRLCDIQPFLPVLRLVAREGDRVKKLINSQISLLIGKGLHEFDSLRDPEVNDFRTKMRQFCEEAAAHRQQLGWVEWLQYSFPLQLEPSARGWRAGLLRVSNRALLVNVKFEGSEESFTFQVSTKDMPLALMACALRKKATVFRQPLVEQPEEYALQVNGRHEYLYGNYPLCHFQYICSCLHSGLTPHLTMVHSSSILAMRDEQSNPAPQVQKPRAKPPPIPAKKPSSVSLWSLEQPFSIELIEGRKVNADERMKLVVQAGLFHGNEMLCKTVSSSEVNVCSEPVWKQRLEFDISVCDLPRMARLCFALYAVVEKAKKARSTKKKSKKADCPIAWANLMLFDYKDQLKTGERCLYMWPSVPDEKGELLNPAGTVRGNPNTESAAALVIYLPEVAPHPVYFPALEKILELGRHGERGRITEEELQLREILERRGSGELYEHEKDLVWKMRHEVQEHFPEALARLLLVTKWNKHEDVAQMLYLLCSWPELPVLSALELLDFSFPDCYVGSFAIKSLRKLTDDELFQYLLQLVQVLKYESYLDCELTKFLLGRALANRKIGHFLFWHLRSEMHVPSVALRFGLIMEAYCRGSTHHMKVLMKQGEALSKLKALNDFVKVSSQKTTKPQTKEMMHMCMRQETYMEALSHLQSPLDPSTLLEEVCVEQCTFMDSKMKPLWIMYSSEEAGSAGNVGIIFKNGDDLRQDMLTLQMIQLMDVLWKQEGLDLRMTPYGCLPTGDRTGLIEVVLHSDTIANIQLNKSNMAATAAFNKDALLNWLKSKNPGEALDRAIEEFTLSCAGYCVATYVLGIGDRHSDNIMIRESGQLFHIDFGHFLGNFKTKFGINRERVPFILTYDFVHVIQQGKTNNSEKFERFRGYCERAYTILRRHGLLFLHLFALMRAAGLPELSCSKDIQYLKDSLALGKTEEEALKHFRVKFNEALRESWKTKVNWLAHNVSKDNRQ
Summary of the method: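 C57BL/6 Foxp3-GFP reporter mice were dosed at 30 and 100 mg/kg/day for up to 7 days. Treg population was monitored by bioluminescence imaging 10 min after ip injection of 3 mg luciferin. Radiance was quantified as photons/s/cm²/steradian. Diphtheria toxin served as a positive control.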

[13] = Trough plasma concentration C57BL/6 mouse at 100 mg/kg; type: ADME, organism-based; settings: in vivo, read-out: Cmin
Summary of the method: (§1)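 C57BL/6-Foxp3-GFP reporter mice were dosed at 30 and 100 mg/kg/day for up to 7 days, with exposure determined at 100 mg/kg. The unbound Cmax and trough values were derived from total plasma levels. Treg readout was bioluminescence imaging 10 min after 3 mg luciferin ip, reported as radiance in photons/s/cm²/steradian.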

[14] = Unbound Cmax in C57BL/6 mouse at 100 mg/kg; type: ADME, organism-based; settings: in vivo; summary of the method: as §1
[15] = Unbound trough plasma concentration C57BL/6 mouse at 100 mg/kg; type: ADME, organism-based; settings: in vivo; summary of the method: as §1
Rattus norvegicus = experiment: Immunomodulatory activity in ovalbumin induced Brown Norway rat allergic rhinitis model assessed as reduction in BAL count at 30 mg/kg, po administered for 2 days and treated with ovalbumin after 1 hr post second dose; type: functional, organism-based; settings: time 2.0 day
Summary of the method: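 Brown Norway rats were presensitized with ovalbumin, 0.020 mg ip daily for 14 days. They then received compound orally for 2 days (0.3–30 mg/kg range studied). Ovalbumin challenge came 1 h after the second dose. Eosinophil cell count in bronchoalveolar lavage was assessed 48 h later.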

[16] = Plasma protein binding in Brown Norway rat at 10 mg/kg, po; type: ADME, organism-based; settings: read-out: PPB (converted)

Chain of Cytochrome P450 3A4 (P08684 whole entry): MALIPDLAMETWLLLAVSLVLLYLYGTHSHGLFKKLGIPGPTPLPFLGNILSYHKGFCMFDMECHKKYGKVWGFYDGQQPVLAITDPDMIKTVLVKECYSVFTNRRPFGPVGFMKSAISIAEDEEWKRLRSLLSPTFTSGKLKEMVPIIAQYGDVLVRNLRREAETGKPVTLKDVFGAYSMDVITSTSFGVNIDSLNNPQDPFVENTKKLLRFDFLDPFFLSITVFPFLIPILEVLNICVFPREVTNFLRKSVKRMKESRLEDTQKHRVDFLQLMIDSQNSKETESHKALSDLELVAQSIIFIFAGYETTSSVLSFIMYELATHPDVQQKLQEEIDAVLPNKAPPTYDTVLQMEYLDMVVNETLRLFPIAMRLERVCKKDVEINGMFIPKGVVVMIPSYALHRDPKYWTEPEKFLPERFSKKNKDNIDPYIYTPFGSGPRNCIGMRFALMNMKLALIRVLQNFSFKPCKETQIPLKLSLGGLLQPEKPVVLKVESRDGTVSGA
Chain of ATP-dependent translocase ABCB1 (P08183 whole entry, canonical isoform): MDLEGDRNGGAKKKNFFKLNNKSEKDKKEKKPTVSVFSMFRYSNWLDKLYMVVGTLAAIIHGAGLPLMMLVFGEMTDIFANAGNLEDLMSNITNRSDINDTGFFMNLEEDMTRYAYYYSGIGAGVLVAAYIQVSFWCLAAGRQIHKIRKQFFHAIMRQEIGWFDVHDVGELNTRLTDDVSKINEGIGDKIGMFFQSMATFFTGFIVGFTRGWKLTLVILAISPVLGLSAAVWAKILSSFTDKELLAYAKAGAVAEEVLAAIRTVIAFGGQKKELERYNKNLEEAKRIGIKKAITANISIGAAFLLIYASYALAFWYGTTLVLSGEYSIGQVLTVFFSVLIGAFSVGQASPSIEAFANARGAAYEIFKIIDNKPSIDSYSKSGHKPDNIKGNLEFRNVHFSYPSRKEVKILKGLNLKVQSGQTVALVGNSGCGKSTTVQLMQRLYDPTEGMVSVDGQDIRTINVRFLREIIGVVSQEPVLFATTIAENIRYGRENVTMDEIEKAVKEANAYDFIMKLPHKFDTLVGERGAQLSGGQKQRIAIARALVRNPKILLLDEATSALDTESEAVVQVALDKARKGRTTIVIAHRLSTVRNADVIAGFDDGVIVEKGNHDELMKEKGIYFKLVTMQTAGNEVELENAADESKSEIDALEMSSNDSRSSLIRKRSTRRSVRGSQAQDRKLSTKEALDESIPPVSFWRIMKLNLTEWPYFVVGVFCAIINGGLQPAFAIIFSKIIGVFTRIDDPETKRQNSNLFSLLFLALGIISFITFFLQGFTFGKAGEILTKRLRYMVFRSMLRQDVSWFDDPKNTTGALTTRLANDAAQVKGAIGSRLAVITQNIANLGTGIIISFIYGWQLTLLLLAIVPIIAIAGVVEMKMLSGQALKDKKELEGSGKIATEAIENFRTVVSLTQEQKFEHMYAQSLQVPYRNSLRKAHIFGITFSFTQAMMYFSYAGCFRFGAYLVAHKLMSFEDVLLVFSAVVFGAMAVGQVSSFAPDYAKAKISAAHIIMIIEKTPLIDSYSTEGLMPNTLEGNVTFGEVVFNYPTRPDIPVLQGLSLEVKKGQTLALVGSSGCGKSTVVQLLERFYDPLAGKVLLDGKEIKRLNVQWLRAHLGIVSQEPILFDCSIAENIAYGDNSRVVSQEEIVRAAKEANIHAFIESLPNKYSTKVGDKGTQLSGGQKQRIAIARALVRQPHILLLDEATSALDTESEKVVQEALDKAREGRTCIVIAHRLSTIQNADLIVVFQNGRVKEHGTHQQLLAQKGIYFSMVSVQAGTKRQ
Chain of PI3-kinase p110-delta/p85-alpha (P27986 whole entry): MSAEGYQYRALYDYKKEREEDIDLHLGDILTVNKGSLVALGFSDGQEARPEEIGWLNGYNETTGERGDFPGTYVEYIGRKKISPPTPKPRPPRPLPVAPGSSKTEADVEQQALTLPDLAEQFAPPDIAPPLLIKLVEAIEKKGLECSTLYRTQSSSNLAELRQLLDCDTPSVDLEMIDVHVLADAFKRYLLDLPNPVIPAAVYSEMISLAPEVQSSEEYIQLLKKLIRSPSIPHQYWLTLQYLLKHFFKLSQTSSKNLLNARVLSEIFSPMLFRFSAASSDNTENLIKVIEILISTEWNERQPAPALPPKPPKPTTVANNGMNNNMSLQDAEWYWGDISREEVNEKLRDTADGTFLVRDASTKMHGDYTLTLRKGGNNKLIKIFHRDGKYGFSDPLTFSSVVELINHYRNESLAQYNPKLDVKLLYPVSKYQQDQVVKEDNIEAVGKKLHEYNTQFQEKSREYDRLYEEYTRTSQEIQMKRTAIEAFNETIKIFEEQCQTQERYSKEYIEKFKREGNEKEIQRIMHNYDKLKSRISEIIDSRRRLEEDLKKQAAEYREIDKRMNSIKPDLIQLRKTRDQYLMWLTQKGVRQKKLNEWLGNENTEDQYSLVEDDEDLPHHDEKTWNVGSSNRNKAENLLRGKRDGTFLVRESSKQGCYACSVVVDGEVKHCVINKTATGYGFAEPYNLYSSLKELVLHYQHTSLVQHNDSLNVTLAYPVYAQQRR
Chain of PI3-kinase p110-delta/p85-alpha (O00329 whole entry): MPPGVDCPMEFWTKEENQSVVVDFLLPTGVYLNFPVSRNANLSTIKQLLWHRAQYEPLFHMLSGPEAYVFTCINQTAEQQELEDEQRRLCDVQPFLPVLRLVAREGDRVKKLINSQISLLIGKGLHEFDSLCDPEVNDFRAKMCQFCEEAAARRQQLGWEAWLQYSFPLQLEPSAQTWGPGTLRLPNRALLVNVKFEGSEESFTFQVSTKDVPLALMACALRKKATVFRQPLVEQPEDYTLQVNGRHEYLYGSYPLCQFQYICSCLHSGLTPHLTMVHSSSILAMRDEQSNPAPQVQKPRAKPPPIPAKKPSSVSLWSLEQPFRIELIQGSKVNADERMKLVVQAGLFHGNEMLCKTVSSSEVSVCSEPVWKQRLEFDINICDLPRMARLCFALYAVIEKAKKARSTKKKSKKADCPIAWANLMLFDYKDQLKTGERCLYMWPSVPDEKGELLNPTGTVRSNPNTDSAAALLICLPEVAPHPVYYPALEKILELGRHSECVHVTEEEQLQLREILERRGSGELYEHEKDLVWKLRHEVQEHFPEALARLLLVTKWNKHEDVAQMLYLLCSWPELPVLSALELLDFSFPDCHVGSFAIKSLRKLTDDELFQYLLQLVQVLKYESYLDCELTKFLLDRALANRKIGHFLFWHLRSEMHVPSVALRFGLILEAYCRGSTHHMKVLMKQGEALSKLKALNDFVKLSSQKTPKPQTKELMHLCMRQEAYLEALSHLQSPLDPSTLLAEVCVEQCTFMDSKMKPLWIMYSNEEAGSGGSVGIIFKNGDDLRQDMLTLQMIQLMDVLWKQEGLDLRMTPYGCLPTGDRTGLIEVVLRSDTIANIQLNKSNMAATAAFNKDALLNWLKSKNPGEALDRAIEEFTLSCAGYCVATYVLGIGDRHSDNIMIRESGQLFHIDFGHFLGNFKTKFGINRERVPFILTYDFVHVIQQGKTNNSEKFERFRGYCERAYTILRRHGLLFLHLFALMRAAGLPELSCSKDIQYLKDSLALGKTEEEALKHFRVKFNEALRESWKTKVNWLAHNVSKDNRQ
Chain of Cytochrome P450 2C9 (P11712 whole entry): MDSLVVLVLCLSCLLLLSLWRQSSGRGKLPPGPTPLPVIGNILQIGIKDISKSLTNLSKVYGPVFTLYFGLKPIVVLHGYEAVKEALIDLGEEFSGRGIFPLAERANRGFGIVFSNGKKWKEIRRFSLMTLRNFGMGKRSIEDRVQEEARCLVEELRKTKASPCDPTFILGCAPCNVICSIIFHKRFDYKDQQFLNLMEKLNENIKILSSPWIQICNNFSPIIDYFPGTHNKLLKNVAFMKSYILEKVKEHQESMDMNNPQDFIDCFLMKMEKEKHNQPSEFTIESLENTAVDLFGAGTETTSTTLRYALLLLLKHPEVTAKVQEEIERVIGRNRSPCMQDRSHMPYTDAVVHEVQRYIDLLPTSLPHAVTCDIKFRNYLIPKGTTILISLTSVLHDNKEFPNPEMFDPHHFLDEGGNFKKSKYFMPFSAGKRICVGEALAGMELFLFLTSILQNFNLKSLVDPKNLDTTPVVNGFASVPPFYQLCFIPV

- IC50 [1]: 0.0016 µM
- logD [2]: 0.8
- Vdu [3]: 6.3 L/kg
- clearance [4]: 4.3 mL/min/kg
- Vd [5]: 1.5 L/kg
- Vdu [6]: 1.8 L/kg
- half-life [7]: 4.3 h
- IC50 (Cytochrome P450 3A4): > 50 µM
- IC50 (Cytochrome P450 2C9): > 50 µM
- CLint scaled [8]: < 2 mL/min/kg
- Vd [9]: 0.2 L/kg
- fraction unbound [10]: 0.47
- inhibition (INH) [11]: Not Active
- Activity [12]: Dose-Dependent Effect
- concentration [13]: 110 nM
- fCmax [14]: 16 µM
- fCmin [15]: 52 nM
- fraction unbound [16]: 0.59
Compound: CCn1c(-c2cnc(C)nc2)nc2c(N[C@H]3CCN(C(=O)C4CC4)C3)ncnc21
- Activity (Rattus norvegicus): Active
